Reference: ChEMBL document CHEMBL4033788, “Novel Ligustrazine-Based Analogs of Piperlongumine Potently Suppress Proliferation and Metastasis of Colorectal Cancer Cells in Vitro and in Vivo” (J Med Chem, 2018)
Active and inactive are the calls of the source. The calls are words filed in the database; no cut-off is given here.

Columns and labels:
[1] = molecular target: T1, Catenin beta-1 (Homo sapiens) (UniProt P35222); experiment: Inhibition of TGF-beta1-regulated increase in nuclear beta-catenin in human HCT116 cells at 50 nM after 48 hrs by Western blot analysis; format: cell-based
T1 sequence (whole entry): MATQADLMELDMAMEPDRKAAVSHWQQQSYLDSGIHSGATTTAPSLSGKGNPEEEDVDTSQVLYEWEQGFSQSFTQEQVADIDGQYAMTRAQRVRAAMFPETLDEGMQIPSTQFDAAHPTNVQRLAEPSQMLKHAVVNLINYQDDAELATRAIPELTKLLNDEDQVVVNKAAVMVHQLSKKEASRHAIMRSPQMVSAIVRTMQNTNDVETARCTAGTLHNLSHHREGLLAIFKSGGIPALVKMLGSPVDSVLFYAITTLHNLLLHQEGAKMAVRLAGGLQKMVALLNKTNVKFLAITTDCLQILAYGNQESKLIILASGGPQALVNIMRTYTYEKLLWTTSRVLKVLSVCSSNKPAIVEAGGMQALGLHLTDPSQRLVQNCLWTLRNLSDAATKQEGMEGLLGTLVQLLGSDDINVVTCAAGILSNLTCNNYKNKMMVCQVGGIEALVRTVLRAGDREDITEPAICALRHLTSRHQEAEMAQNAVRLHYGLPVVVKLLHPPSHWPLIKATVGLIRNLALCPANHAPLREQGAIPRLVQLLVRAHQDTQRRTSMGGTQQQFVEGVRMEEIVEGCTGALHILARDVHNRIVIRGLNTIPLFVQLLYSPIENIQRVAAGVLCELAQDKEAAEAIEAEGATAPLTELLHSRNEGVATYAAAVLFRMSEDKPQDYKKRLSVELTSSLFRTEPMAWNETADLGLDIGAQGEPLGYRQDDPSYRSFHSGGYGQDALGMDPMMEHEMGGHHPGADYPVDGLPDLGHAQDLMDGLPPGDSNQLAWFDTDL
How it was run: (§1)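 Cytoplasmic and nuclear β-catenin were measured by Western blot in HCT-116 cells given TGF-β1 (10 ng/mL) for 48 h, with or without compound, against 0.1% DMSO vehicle. Lysates (20 μg/lane) were run on 7.5% gels and transferred to PVDF, with Lamin A among the antibodies used. Blots were read by ECL and densitometry, n = 3 independent experiments.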

[2] = Thiol reactivity in DMSO assessed as methyl 2-(3-chloro-2-oxo-1-(3-(3,5,6-trimethylpyrazin-2-yl)acryloyl)piperidin-4-ylthio)acetate formation at 5 mg up to 8 hrs in presence of methyl thioglycolate by 1H NMR analysis
[3] = tested on: HCT-116; experiment: Antiproliferative activity against human HCT116 cells at […] pretreated with GSH for 1 hr measured after 72 hrs by MTT assay relative to control; format: functional
[4] = tested on: HCT-116; experiment: Antitumor activity against human HCT116 cells xenografted in BALB/c nude mouse assessed as reduction in tumor volume at 2.5 to 5 mg/kg, ip administered daily for 21 consecutive days; format: functional, organism-based
How it was run: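 Male BALB/c nude mice, 3–5 weeks old, inoculated subcutaneously with 1 × 10^7 HCT-116 cells. At about 75 mm³ tumor volume, randomized (n = 8/group) and dosed intraperitoneally daily. Volume by caliper as d² × D/2. At the end, tumors excised and weighed; inhibition = (Wcontrol − Wtreated)/Wcontrol × 100%.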

[5] = tested on: HCT-116; experiment: Induction of ROS accumulation in human HCT116 cells up to 3 hrs in presence of GSH by DCFH-DA staining-based fluorescence microscopic analysis; format: functional, cell-based
[6] = Stability of compound in human HCT116 cells at 1 uM after 4 hrs by LC-MS/MS analysis; format: ADME, cell-based; details: hct-116, 4 h
[7] = tested on: HCT-116; experiment: Antimetastatic activity against human HCT116 cells xenografted in BALB/c nude mouse model assessed as reduction in lung metastatic tumor at 2 to 4 mg/kg, ip administered thrice a week for 6 consecutive weeks by H and E staining-based assay; format: functional, organism-based
How it was run: (§2)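 BALB/c nude mice received HCT-116 cells into the tail vein, then were randomized and dosed intraperitoneally (1, 2 or 4 mg/kg) three times weekly. Body weight recorded weekly. Lungs sectioned (4 μm), H&E stained, and nodule number and area scored blinded in three sections per mouse. Nodule counts n = 4–6 per group.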

[8] = tested on: HCT-116; experiment: Inhibition of TGF-beta1-induced decrease in expression levels of E-cadherin protein in human HCT116 cells after 48 hrs by Western blot analysis; format: functional, cell-based
How it was run: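 HCT-116 cells treated with or without TGF-β1 (10 ng/mL) for 48 h, with or without test agent. Lysates (20 μg/lane) run on 7.5% SDS-PAGE and transferred to PVDF. Probed for p-Akt (Ser473), Akt, p-GSK-3β (S9), GSK-3β, E-cadherin, MMP-9 and β-actin, detected by ECL. Densitometry relative to β-actin or total protein. Three independent experiments.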

[9] = Acute toxicity in ip dosed ICR mouse assessed as mortality after 14 days; format: organism-based; details: in vivo
[10] = tested on: Mus musculus; experiment: Acute toxicity in ICR mouse assessed as mortality at 400 mg/kg, ip administered for 14 days; format: organism-based; details: in vivo, 336 h
[11] = tested on: HCT-116; experiment: Inhibition of TGF-beta1-induced increase in expression levels of twist protein in human HCT116 cells after 48 hrs by Western blot analysis; format: functional, cell-based
How it was run: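 HCT-116 cells (1 × 10^6/well, plated overnight) were exposed to TGF-β1 (10 ng/mL) for 48 h, with or without test compound; vehicle was 0.1% DMSO. Lysates (20 μg/lane) were run on 7.5% SDS-PAGE and blotted to PVDF, with primary antibody overnight at 4 °C and HRP/ECL detection. Band densities were normalised to β-actin across three independent experiments.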

[12] = tested on: HCT-116; experiment: Antiproliferative activity against human HCT116 cells at […] after 72 hrs by MTT assay relative to control; format: functional; details: HCT-116, 72 h
[13] = tested on: HCT-116; experiment: Antimetastatic activity against human HCT116 cells xenografted in BALB/c nude mouse model assessed as reduction in lung metastatic nodules at 2 to 4 mg/kg, ip administered thrice a week for 6 consecutive weeks by H and E staining-based assay; format: functional, organism-based; how it was run: as §2
[14] = molecular target: T1, Catenin beta-1 (Homo sapiens); experiment: Inhibition of TGF-beta1-regulated decrease in cytoplasmic beta-catenin in human HCT116 cells at 2 to 50 nM after 48 hrs by Western blot analysis; format: cell-based; how it was run: as §1
[15] = tested on: Mus musculus; experiment: Nephrotoxicity in BALB/c nude mouse xenografted with human HCT116 cells at 2.5 to 5 mg/kg, ip administered for 21 consecutive days; format: toxicity, organism-based; details: in vivo
How it was run: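 Male BALB/c nude mice (3−5 weeks) inoculated sc with 1 × 10^7 HCT-116 cells; at tumour volume about 75 mm3 randomized (n = 8 per group) and dosed ip daily at 2.5 or 5 mg/kg for 21 consecutive days. Body weights monitored; liver, kidney, lung and heart inspected for size and morphology at sacrifice.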

[16] = tested on: HCT-116; experiment: Inhibition of IL-1beta-mediated adhesion of human rhodamine 123-labeled HCT116 cells to HUVEC after 1 hr by fluoresence assay; format: functional, cell-based
How it was run: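 HUVEC monolayers pretreated with or without IL-1β (1 ng/mL) for 4 h, then washed. Rhodamine 123-labeled HCT-116 cells added with vehicle or test agent (2, 10, 50 nM) at 37 °C for 1 h. Non-adherent cells washed off; percent adhered cells determined by fluorescence microscopy. Three separate experiments.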

Compound	inhibition [1]	Drug metabolism [2]	inhibition at […] [3]	Activity [4]	Activity [5]	Stability [6]	Activity [7]	inhibition [8]	LD50 at 336 h [9]	Activity [10]	inhibition [11]	inhibition at […] [12]	Activity [13]	inhibition [14]	Activity [15]	inhibition [16]
COc1cc(/C=C/C(=O)N2CCC=CC2=O)cc(OC)c1OC [PIPLARTINE]	Active															
Cc1nc(C)c(/C=C/C(=O)N2CCC=C(Cl)C2=O)nc1C		Metabolite detected	36.1%	Active	inactive	Stable	Active	Dose-dependent effect	148 mg/kg	Toxic	Dose-dependent effect	82.9%	Active	Active	Non-Toxic	Dose-dependent effect
